# Results: ChEMBL document CHEMBL1141258, “Prismatomerin, a new iridoid from Prismatomeris tetrandra. Structure elucidation, determination of absolute configuration, and cytotoxicity” (J Nat Prod, 2007)
# Calls of active or inactive are those of the source. The rule behind the calls is not given here.
# How the values were obtained:
# COLO 205 = test: Growth inhibition of human COLO205 cells after 48 hrs by SRB assay; assay type: functional; conditions: COLO 205, 48 h
# Method in brief: (§1)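 NCI 60 human tumour cell line in vitro anticancer screen, run at NCI. Compound tested at a minimum of five concentrations in 10-fold dilutions per cell line.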
# MCF7 = test: Growth inhibition of human MCF7 cells after 48 hrs by SRB assay; assay type: functional; conditions: MCF7, 48 h
# Method in brief: (§2)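 Run at NCI in the 60-human-tumor-cell-line anticancer screen. Each compound was tested at a minimum of five concentrations at 10-fold dilutions.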
# SNB-75 = test: Growth inhibition of human SNB75 cells after 48 hrs by SRB assay; assay type: functional; method in brief: as §1
# NCI/ADR-RES = test: Growth inhibition of human NCI/ADR-RES cells after 48 hrs by SRB assay; assay type: functional; method in brief: as §1
# Malme-3M = test: Growth inhibition of human MALME-3M cells after 48 hrs by SRB assay; assay type: functional; method in brief: as §1
# SK-MEL-5 = test: Growth inhibition of human SKMEL5 cells after 48 hrs by SRB assay; assay type: functional; method in brief: as §2
# MDA-MB-231 = test: Growth inhibition of human MDA-MB-231 cells after 48 hrs by SRB assay; assay type: functional; conditions: MDA-MB-231, 48 h; method in brief: as §1
# ACHN = test: Growth inhibition of human ACHN cells after 48 hrs by SRB assay; assay type: functional; method in brief: as §1
# NCI-H226 = test: Growth inhibition of human NCIH226 cells after 48 hrs by SRB assay; assay type: functional; conditions: NCI-H226, 48 h; method in brief: as §2
# RPMI-8226 = test: Growth inhibition of human RPMI8226 cells after 48 hrs by SRB assay; assay type: functional; conditions: RPMI-8226, 48 h; method in brief: as §1
# IGROV-1 = test: Growth inhibition of human IGROV1 cells after 48 hrs by SRB assay; assay type: functional; conditions: IGROV-1, 48 h, read-out: Log LC50 (the source's name) (converted); method in brief: as §2
# SK-MEL-28 = test: Growth inhibition of human SK-MEL28 cells after 48 hrs by SRB assay; assay type: functional; conditions: SK-MEL-28, 48 h; method in brief: as §1
# SK-OV-3 = test: Growth inhibition of human SK-OV3 cells after 48 hrs by SRB assay; assay type: functional; conditions: SK-OV-3, 48 h; method in brief: as §2
# PC-3 = test: Growth inhibition of human PC3 cells after 48 hrs by SRB assay; assay type: functional; conditions: PC-3, 48 h; method in brief: as §1
# NCI-H522 = test: Growth inhibition of human NCI-H522 cells after 48 hrs by SRB assay; assay type: functional; conditions: NCI-H522, 48 h; method in brief: as §1
# HCT-116 = test: Growth inhibition of human HCT116 cells after 48 hrs by SRB assay; assay type: functional; method in brief: as §2
# [1] = Antiproliferative activity against human KB31 cells after 5 days by MTT assay; conditions: KB 3-1, 120 h
# SNB-19 = test: Growth inhibition of human SNB19 cells after 48 hrs by SRB assay; assay type: functional; conditions: SNB-19, 48 h; method in brief: as §2
# [2] = Toxicity in brine shrimp after 24 hrs; assay type: organism-based; conditions: artemia, in vivo; read-out: LD50
# SK-MEL-2 = test: Growth inhibition of human SK-MEL2 cells after 48 hrs by SRB assay; assay type: functional; method in brief: as §2
# [3] = Growth inhibition of human […] cells after 48 hrs by SRB assay; assay type: functional; method in brief: as §2
# K562 = test: Growth inhibition of human K562 cells after 48 hrs by SRB assay; assay type: functional; conditions: K562, 48 h; method in brief: as §1
# SN12C = test: Growth inhibition of human SN12C cells after 48 hrs by SRB assay; assay type: functional; method in brief: as §2
# HL-60 = test: Growth inhibition of human HL60 cells after 48 hrs by SRB assay; assay type: functional; conditions: HL-60, 48 h; method in brief: as §1
# OVCAR-4 = test: Growth inhibition of human OVACAR4 cells after 48 hrs by SRB assay; assay type: functional; conditions: OVCAR-4, 48 h; method in brief: as §2
# [4] = read-out: Log LC50 (the source's name) (converted)
smiles,measurement,setting,value
COC(=O)C1=CO[C@@H]2O[C@H]3/C(=C\c4ccc(O)cc4)C(=O)O[C@]34C=C[C@H]1[C@H]24 [PRISMATOMERIN],GI50,COLO 205,537 nM
same,CC50,COLO 205; [4],> 100000 nM
same,GI50,MCF7,120 nM
same,CC50,MCF7; [4],> 100000 nM
same,TGI,MCF7; read-out: Log TGI (converted),1000 nM
same,Activity,SNB-75,inactive
same,CC50,"SNB-75; SNB-75, 48 h, read-out: Log LC50 (the source's name) (converted)",> 100000 nM
same,GI50,NCI/ADR-RES,170 nM
same,CC50,NCI/ADR-RES; [4],17400 nM
same,GI50,Malme-3M,135 nM
same,CC50,Malme-3M; [4],4680 nM
same,Activity,SK-MEL-5,inactive
same,GI50,"SK-MEL-5; SK-MEL-5, 48 h",< 10 nM
same,TGI,"SK-MEL-5; SK-MEL-5, 48 h, read-out: Log TGI (converted)",186 nM
same,GI50,MDA-MB-231,162 nM
same,CC50,MDA-MB-231; [4],851 nM
same,GI50,ACHN,< 10 nM
same,CC50,ACHN; [4],2090 nM
same,GI50,NCI-H226,174 nM
same,CC50,NCI-H226; [4],22900 nM
same,TGI,NCI-H226; read-out: Log TGI (converted),479 nM
same,GI50,RPMI-8226,< 10 nM
same,CC50,RPMI-8226; [4],> 100000 nM
same,CC50,IGROV-1,851 nM
same,GI50,SK-MEL-28,316 nM
same,CC50,SK-MEL-28; [4],> 100000 nM
same,GI50,SK-OV-3,912 nM
same,CC50,SK-OV-3; [4],> 100000 nM
same,TGI,SK-OV-3; read-out: Log TGI (converted),3160 nM
same,GI50,PC-3,170 nM
same,CC50,PC-3; [4],3020 nM
same,GI50,NCI-H522,186 nM
same,CC50,NCI-H522; [4],1350 nM
same,Activity,HCT-116,inactive
same,GI50,"HCT-116; HCT-116, 48 h",< 10 nM
same,TGI,"HCT-116; HCT-116, 48 h, read-out: Log TGI (converted)",100 nM
same,IC50,[1],410 nM
same,GI50,SNB-19,347 nM
same,CC50,SNB-19; [4],26900 nM
same,TGI,SNB-19; read-out: Log TGI (converted),110000 nM
same,LC50 at 24 h,[2],195 nM
same,Activity,SK-MEL-2,inactive
same,GI50,"SK-MEL-2; SK-MEL-2, 48 h",166 nM
same,GI50,[3],1950 nM
same,CC50,[3]; [4],24500 nM
same,TGI,[3]; read-out: Log TGI (converted),5370 nM
same,GI50,K562,< 10 nM
same,CC50,K562; [4],> 100000 nM
same,GI50,SN12C,174 nM
same,CC50,SN12C; [4],813 nM
same,TGI,SN12C; read-out: Log TGI (converted),380 nM
same,GI50,HL-60,< 10 nM
same,CC50,HL-60; [4],> 100000 nM
same,GI50,OVCAR-4,575 nM
same,CC50,OVCAR-4; [4],> 100000 nM
same,TGI,OVCAR-4; read-out: Log TGI (converted),3470 nM
